Tested on: Fibroblast
Experiment: Multiplex assay against human fibroblast
Format: toxicity, cell-based
Outline: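 Cells stained live at seeding with Hoechst33342, BioTracker Green Microtubule Cytoskeleton Dye, MitoTracker Red and Annexin V Alexa Fluor 680 were imaged on a CQ1 microscope at 37°C and 5% CO2 after compound addition. Their classification by CellPathfinder machine-learning gating ran from Hoechst high-intensity objects versus normal cells, to healthy, pyknosed or fragmented nuclei among normal cells, to mitotic or apoptotic among pyknosed cells. Tubulin, mitochondrial-mass and membrane-permeability phenotypes are per cents of healthy-nucleus cells.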

[1] = 12 h, 1 µM, compound concentration 1 uM, replicate 1
[2] = 12 h, 1 µM, compound concentration 1 uM, replicate 2
[3] = 12 h, 10 µM, compound concentration 10 uM, replicate 1
[4] = 12 h, 10 µM, compound concentration 10 uM, replicate 2
[5] = 24 h, 1 µM, compound concentration 1 uM, replicate 1
[6] = 24 h, 1 µM, compound concentration 1 uM, replicate 2
[7] = 24 h, 10 µM, compound concentration 10 uM, replicate 1
[8] = 24 h, 10 µM, compound concentration 10 uM, replicate 2
[9] = 48 h, 1 µM, compound concentration 1 uM, replicate 1
[10] = 48 h, 1 µM, compound concentration 1 uM, replicate 2
[11] = 48 h, 10 µM, compound concentration 10 uM, replicate 1
[12] = 48 h, 10 µM, compound concentration 10 uM, replicate 2

SMILES: Cc1c(P(=S)(c2ccccc2)c2ccccc2)n2ccccc2[n+]1C/C=C/c1ccccc1.[Br-]
- Population Apoptotic (%) [1]: 63%
- Population Fragmented Nuclei (%) [1]: 26%
- Population Healthy Nuclei (%) [1]: 43%
- Population Hoechst High Intensity Objects (%) [1]: 7%
- Population Membrane Permeable-Phenotype (%) [1]: 7%
- Population Mitochondria Different-Phenotype (%) [1]: 28%
- Population Mitotic Cells (%) [1]: 36%
- Population Normal (%) [1]: 92%
- Population Pyknosed Nuclei (%) [1]: 30%
- Population Tubulin-Different-Phenotype (%) [1]: 60%
- Total Cell Count [1]: 177
- Population Apoptotic (%) [2]: 75%
- Population Fragmented Nuclei (%) [2]: 50%
- Population Healthy Nuclei (%) [2]: 45%
- Population Hoechst High Intensity Objects (%) [2]: 22%
- Population Membrane Permeable-Phenotype (%) [2]: 10%
- Population Mitochondria Different-Phenotype (%) [2]: 50%
- Population Mitotic Cells (%) [2]: 25%
- Population Normal (%) [2]: 77%
- Population Pyknosed Nuclei (%) [2]: 4%
- Population Tubulin-Different-Phenotype (%) [2]: 31%
- Total Cell Count [2]: 93
- Population Apoptotic (%) [3]: 73%
- Population Fragmented Nuclei (%) [3]: 23%
- Population Healthy Nuclei (%) [3]: 14%
- Population Hoechst High Intensity Objects (%) [3]: 14%
- Population Membrane Permeable-Phenotype (%) [3]: 5%
- Population Mitochondria Different-Phenotype (%) [3]: 64%
- Population Mitotic Cells (%) [3]: 26%
- Population Normal (%) [3]: 85%
- Population Pyknosed Nuclei (%) [3]: 62%
- Population Tubulin-Different-Phenotype (%) [3]: 88%
- Total Cell Count [3]: 137
- Population Apoptotic (%) [4]: 94%
- Population Fragmented Nuclei (%) [4]: 21%
- Population Healthy Nuclei (%) [4]: 10%
- Population Hoechst High Intensity Objects (%) [4]: 8%
- Population Membrane Permeable-Phenotype (%) [4]: 83%
- Population Mitochondria Different-Phenotype (%) [4]: 83%
- Population Mitotic Cells (%) [4]: 5%
- Population Normal (%) [4]: 91%
- Population Pyknosed Nuclei (%) [4]: 68%
- Population Tubulin-Different-Phenotype (%) [4]: 83%
- Total Cell Count [4]: 108
- Population Apoptotic (%) [5]: 70%
- Population Fragmented Nuclei (%) [5]: 22%
- Population Healthy Nuclei (%) [5]: 58%
- Population Hoechst High Intensity Objects (%) [5]: 9%
- Population Membrane Permeable-Phenotype (%) [5]: 5%
- Population Mitochondria Different-Phenotype (%) [5]: 40%
- Population Mitotic Cells (%) [5]: 29%
- Population Normal (%) [5]: 90%
- Population Pyknosed Nuclei (%) [5]: 19%
- Population Tubulin-Different-Phenotype (%) [5]: 59%
- Total Cell Count [5]: 181
- Population Apoptotic (%) [6]: 75%
- Population Fragmented Nuclei (%) [6]: 55%
- Population Healthy Nuclei (%) [6]: 40%
- Population Hoechst High Intensity Objects (%) [6]: 33%
- Population Membrane Permeable-Phenotype (%) [6]: 9%
- Population Mitochondria Different-Phenotype (%) [6]: 31%
- Population Mitotic Cells (%) [6]: 25%
- Population Normal (%) [6]: 66%
- Population Pyknosed Nuclei (%) [6]: 3%
- Population Tubulin-Different-Phenotype (%) [6]: 15%
- Total Cell Count [6]: 124
- Population Apoptotic (%) [7]: 85%
- Population Fragmented Nuclei (%) [7]: 17%
- Population Healthy Nuclei (%) [7]: 10%
- Population Hoechst High Intensity Objects (%) [7]: 18%
- Population Membrane Permeable-Phenotype (%) [7]: 8%
- Population Mitochondria Different-Phenotype (%) [7]: 83%
- Population Mitotic Cells (%) [7]: 14%
- Population Normal (%) [7]: 81%
- Population Pyknosed Nuclei (%) [7]: 71%
- Population Tubulin-Different-Phenotype (%) [7]: 75%
- Total Cell Count [7]: 138
- Population Apoptotic (%) [8]: 100%
- Population Fragmented Nuclei (%) [8]: 23%
- Population Healthy Nuclei (%) [8]: 38%
- Population Hoechst High Intensity Objects (%) [8]: 26%
- Population Membrane Permeable-Phenotype (%) [8]: 81%
- Population Mitochondria Different-Phenotype (%) [8]: 81%
- Population Mitotic Cells (%) [8]: 0%
- Population Normal (%) [8]: 73%
- Population Pyknosed Nuclei (%) [8]: 38%
- Population Tubulin-Different-Phenotype (%) [8]: 81%
- Total Cell Count [8]: 163
- Population Apoptotic (%) [9]: 60%
- Population Fragmented Nuclei (%) [9]: 33%
- Population Healthy Nuclei (%) [9]: 54%
- Population Hoechst High Intensity Objects (%) [9]: 12%
- Population Membrane Permeable-Phenotype (%) [9]: 6%
- Population Mitochondria Different-Phenotype (%) [9]: 42%
- Population Mitotic Cells (%) [9]: 40%
- Population Normal (%) [9]: 87%
- Population Pyknosed Nuclei (%) [9]: 11%
- Population Tubulin-Different-Phenotype (%) [9]: 64%
- Total Cell Count [9]: 191
- Population Apoptotic (%) [10]: 100%
- Population Fragmented Nuclei (%) [10]: 29%
- Population Healthy Nuclei (%) [10]: 70%
- Population Hoechst High Intensity Objects (%) [10]: 10%
- Population Membrane Permeable-Phenotype (%) [10]: 2%
- Population Mitochondria Different-Phenotype (%) [10]: 48%
- Population Mitotic Cells (%) [10]: 0%
- Population Normal (%) [10]: 89%
- Population Pyknosed Nuclei (%) [10]: 0%
- Population Tubulin-Different-Phenotype (%) [10]: 72%
- Total Cell Count [10]: 123
- Population Apoptotic (%) [11]: 92%
- Population Fragmented Nuclei (%) [11]: 36%
- Population Healthy Nuclei (%) [11]: 21%
- Population Membrane Permeable-Phenotype (%) [11]: 0%
- Population Mitochondria Different-Phenotype (%) [11]: 85%
- Population Mitotic Cells (%) [11]: 7%
- Population Pyknosed Nuclei (%) [11]: 42%
- Population Tubulin-Different-Phenotype (%) [11]: 95%
- Total Cell Count [11]: 141
- Population Apoptotic (%) [12]: 84%
- Population Fragmented Nuclei (%) [12]: 52%
- Population Healthy Nuclei (%) [12]: 18%
- Population Hoechst High Intensity Objects (%) [12]: 32%
- Population Membrane Permeable-Phenotype (%) [12]: 25%
- Population Mitochondria Different-Phenotype (%) [12]: 75%
- Population Mitotic Cells (%) [12]: 15%
- Population Normal (%) [12]: 67%
- Population Pyknosed Nuclei (%) [12]: 29%
- Population Tubulin-Different-Phenotype (%) [12]: 100%
- Total Cell Count [12]: 65

Source: ChEMBL document CHEMBL4689842, “EUbOPEN Chemogenomics Library wave 1” (2021)
